Measured values from ChEMBL document CHEMBL1255300, “Pharmacodynamics of the antibacterial effect and emergence of resistance to tomopenem, formerly RO4908463/CS-023, in an in vitro pharmacokinetic model of Staphylococcus aureus infection” (Antimicrob Agents Chemother, 2008).
Activity calls are given as the source filed them. The calls are words filed in the database; no cut-off is given here.

How the values were obtained:
[1] = tested on: Staphylococcus aureus; experiment: Antibacterial activity against methicillin-resistant Staphylococcus aureus 33820 in in vitro pharmacokinetic model assessed as viable count at 6 times of MIC; format: functional
Outline: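 Population analysis before drug exposure (time 0). Model samples were plated on nutrient agar without drug and with tomopenem at 2×, 4× and 6× MIC (10% MHB MIC), and growth was recorded as log CFU/ml. Detection limit 2 log10.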

[2] = tested on: Staphylococcus aureus; experiment: AUBKC (0 to 24 hrs) in methicillin-resistant Staphylococcus aureus 33922 infected in in vitro pharmacokinetic model at 750 mg, iv every 8 hrs using 10^8 CFU/ml inoculum; format: functional
Outline: (§1)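 Single-compartment dilutional in vitro PK model at 37°C in 10% Mueller-Hinton broth, stirred, flow 132 ml/h. […] Inoculum 10^6 CFU/ml added 45 min before dosing, or 10^8 CFU/ml run overnight. Viable counts with β-lactamase neutralisation. AUBKC by log-linear trapezoidal rule, at least triplicate.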

[3] = tested on: Staphylococcus aureus; experiment: T>MIC for 2-log drop in count in methicillin-resistant Staphylococcus aureus 33820 in in vitro pharmacokinetic model after 24 hrs using 10^6 CFU/ml inoculum; format: functional
[4] = tested on: Staphylococcus aureus; experiment: Antibacterial activity against methicillin-resistant Staphylococcus aureus 33815 infected in in vitro pharmacokinetic model assessed as reduction in viable count at 750 mg, iv every 8 hrs measured after 48 hrs using 10^6 CFU/ml inoculum; format: functional
Outline: (§2)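 Single-compartment dilutional in vitro PK model, 37°C, stirred, in 10% Mueller-Hinton broth. […] Inoculum 10^6 CFU/ml from a 24-h plate culture was added 45 min before dosing. Viable counts by spiral plating on nutrient agar with β-lactamase neutralization. Log change was taken from time 0; detection limit 10^2 CFU/ml; at least triplicate.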

[5] = tested on: Staphylococcus aureus; experiment: T>MIC for 4-log drop in count in methicillin-resistant Staphylococcus aureus 33827 in in vitro pharmacokinetic model after 24 hrs using 10^8 CFU/ml inoculum; format: functional
[6] = tested on: Staphylococcus aureus; experiment: Antibacterial activity against methicillin-resistant Staphylococcus aureus 33815 assessed as viable count at 2 times of MIC after 24 hrs using 10^6 CFU/ml inoculum; format: functional, organism-based
Outline: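 Population analysis during tomopenem dose-ranging runs in the in vitro PK model (10^6 CFU/ml, T>MIC 0-100%). […] Growth counted as log CFU/ml, detection limit 2 log10.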

[7] = tested on: Staphylococcus aureus; experiment: Antibacterial activity against methicillin-resistant Staphylococcus aureus 33921 infected in in vitro pharmacokinetic model assessed as reduction in viable count at 750 mg, iv every 8 hrs measured after 48 hrs using 10^6 CFU/ml inoculum; format: functional
[8] = tested on: Staphylococcus aureus; experiment: T>MIC for 4-log drop in count in methicillin-resistant Staphylococcus aureus 33820 in in vitro pharmacokinetic model after 24 hrs using 10^6 CFU/ml inoculum; format: functional
[9] = tested on: Staphylococcus aureus; experiment: Antibacterial activity against methicillin-resistant Staphylococcus aureus 33922 in in vitro pharmacokinetic model assessed as viable count at 2 times of MIC; format: functional
[10] = tested on: Staphylococcus aureus; experiment: Antibacterial activity against methicillin-resistant Staphylococcus aureus 33827 assessed as viable count at 2 times of MIC after 24 hrs using 10^6 CFU/ml inoculum; format: functional, organism-based
[11] = tested on: Staphylococcus aureus; experiment: Antibacterial activity against methicillin-resistant Staphylococcus aureus 33815 in in vitro pharmacokinetic model assessed as viable count at 4 times of MIC; format: functional
Outline: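 Preexposure population analysis profile: model sample at time zero plated on nutrient agar with tomopenem at multiples of the MIC. Growth counted as log CFU/ml, detection limit 2 log10.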

[12] = tested on: Staphylococcus aureus; experiment: Antibacterial activity against methicillin-resistant Staphylococcus aureus 33921 infected in in vitro pharmacokinetic model assessed as time required to 99.9% killing at 1500 mg, iv every 8 hrs using 10^6 CFU/ml inoculum; format: functional
[13] = tested on: Staphylococcus aureus; experiment: T>MIC in methicillin-resistant Staphylococcus aureus 33820 infected in vitro pharmacokinetic model at 750 mg, iv every 8 hrs; format: functional
[14] = tested on: Staphylococcus aureus; experiment: Antibacterial activity against methicillin-resistant Staphylococcus aureus 33820 infected in in vitro pharmacokinetic model assessed as reduction in viable count at 750 mg, iv every 8 hrs measured after 12 hrs using 10^6 CFU/ml inoculum; format: functional; outline: as §2
[15] = tested on: Staphylococcus aureus; experiment: Antibacterial activity against methicillin-resistant Staphylococcus aureus 33827 infected in in vitro pharmacokinetic model assessed as reduction in viable count at 750 mg, iv every 8 hrs measured after 36 hrs using 10^8 CFU/ml inoculum; format: functional
Outline: (§3)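 Single-compartment dilutional in vitro PK model, 10% Mueller-Hinton broth, 37°C, stirred, dilution 132 ml/h. […] Inoculum 10^6 CFU/ml (added 45 min pre-dose) or 10^8 CFU/ml (run overnight). Viable counts by spiral plating, beta-lactamase neutralization, detection limit 10^2 CFU/ml. At least triplicate.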

[16] = tested on: Staphylococcus aureus; experiment: T>MIC for 1-log drop in count in methicillin-sensitive Staphylococcus aureus 5956 in in vitro pharmacokinetic model after 24 hrs using 10^6 CFU/ml inoculum; format: functional
Outline: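 Dose-ranging: 7–13 simulated regimens per strain giving T>MIC of 0–100% (MIC from 10% MHB), at 106 or 10^8 CFU/ml as stated.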

[17] = tested on: Staphylococcus aureus; experiment: Antibacterial activity against methicillin-resistant Staphylococcus aureus 33815 infected in in vitro pharmacokinetic model assessed as reduction in viable count at 750 mg, iv every 8 hrs measured after 36 hrs using 10^6 CFU/ml inoculum; format: functional; outline: as §2
[18] = tested on: Staphylococcus aureus; experiment: Antibacterial activity against methicillin-resistant Staphylococcus aureus 33829 in in vitro pharmacokinetic model assessed as viable count at 2 times of MIC; format: functional
Outline: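 Preexposure population analysis: time-zero model samples plated on nutrient agar without drug and with drug at multiples of the 10% broth MIC. Growth reported as log CFU/ml, detection limit 2 log10.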

[19] = tested on: Staphylococcus aureus; experiment: Antibacterial activity against methicillin-resistant Staphylococcus aureus 33922 infected in in vitro pharmacokinetic model assessed as reduction in viable count at 750 mg, iv every 8 hrs measured after 48 hrs using 10^8 CFU/ml inoculum; format: functional
[20] = tested on: Staphylococcus aureus; experiment: T>MIC for static effect in methicillin-resistant Staphylococcus aureus 33815 in in vitro pharmacokinetic model after 24 hrs using 10^6 CFU/ml inoculum; format: functional
[21] = tested on: Staphylococcus aureus; experiment: Antibacterial activity against methicillin-resistant Staphylococcus aureus 33827 infected in in vitro pharmacokinetic model assessed as reduction in viable count at 1500 mg, iv every 8 hrs measured after 12 hrs using 10^8 CFU/ml inoculum; format: functional; outline: as §3
[22] = tested on: Staphylococcus aureus; experiment: AUBKC (0 to 48 hrs) in methicillin-resistant Staphylococcus aureus 33827 infected in in vitro pharmacokinetic model at 750 mg, iv every 8 hrs using 10^8 CFU/ml inoculum; format: functional; outline: as §1
[23] = tested on: Staphylococcus aureus; experiment: Antibacterial activity against methicillin-resistant Staphylococcus aureus 33921 infected in in vitro pharmacokinetic model assessed as reduction in viable count at 1500 mg, iv every 8 hrs measured after 36 hrs using 10^6 CFU/ml inoculum; format: functional; outline: as §3
[24] = tested on: Staphylococcus aureus; experiment: AUBKC (0 to 24 hrs) in methicillin-resistant Staphylococcus aureus 33922 infected in in vitro pharmacokinetic model at 750 mg, iv every 8 hrs using 10^6 CFU/ml inoculum; format: functional; outline: as §1
[25] = tested on: Staphylococcus aureus; experiment: T>MIC for 1-log drop in count in methicillin-resistant Staphylococcus aureus 33829 in in vitro pharmacokinetic model after 24 hrs using 10^6 CFU/ml inoculum; format: functional

C[C@@H](O)[C@H]1C(=O)N2C(C(=O)O)=C(S[C@H]3C[C@@H](C(=O)N4CC[C@H](NC(=O)CNC(=N)N)C4)N(C)C3)[C@H](C)[C@H]12 [TOMOPENEM]
log10CFU/ml [1]: <2
AUBC [2]: 71.5 log10CFU/ml.hr
fT>MIC [3]: 14.5%
log10CFU/ml [4]: 4.2
fT>MIC [5]: 79.1%
Activity [6]: Active
log10CFU/ml [7]: 3.8
fT>MIC [8]: 36.2%
log10CFU/ml [9]: 8.3
Activity [10]: inactive
log10CFU/ml [11]: <2
Time [12]: 12 h
fT>MIC [13]: 73%
log10CFU/ml [14]: 3.9
log10CFU/ml [15]: 5
fT>MIC [16]: 7.4%
log10CFU/ml [17]: 4.2
log10CFU/ml [18]: 5.8
log10CFU/ml [19]: 5.8
fT>MIC [20]: 5.3%
log10CFU/ml [21]: 3.4
AUBC [22]: 87.9 log10CFU/ml.hr
log10CFU/ml [23]: 4.2
AUBC [24]: 20.2 log10CFU/ml.hr
fT>MIC [25]: 16.8%
